Measured values reported in ChEMBL document CHEMBL2040763, “Waikialoid A suppresses hyphal morphogenesis and inhibits biofilm development in pathogenic Candida albicans” (J Nat Prod, 2012).
pIC50: −log10 of the molar value. Activity calls are given as the source filed them. The rule behind the calls is not given here.

Key:
[1] = test system: Candida albicans; test: Antifungal activity against Candida albicans DAY185 assessed as lowest compound concentration causing =>80% reduction in cell viability after 48 hrs by XTT assay; type: organism-based
[2] = test system: Candida albicans; test: Antifungal activity against Candida albicans DAY185 assessed as inhibition of biofilm formation after 48 hrs by XTT assay; type: functional, organism-based
[3] = test system: MIA PaCa-2; test: Cytotoxicity against human MIAPaCa2 after 24 hrs by MTT assay; type: cell-based; settings: MIA PaCa-2, 24 h
In short: (§1)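 MIA PaCa-2 cells, 10^4 per well, attached overnight at 37 °C, 5% CO2; compounds in DMSO added (final DMSO 1% by vol.), 24 h exposure; viability by MTT assay.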

[4] = test system: Candida albicans; test: Antifungal activity against Candida albicans DAY185 assessed as truncated hyphae formation at 50 uM after 24 hrs by phase contrast microscopic analysis; type: functional, organism-based
In short: (§2)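 BHI overnight cells washed, suspended in PBS, seeded 1×10^6 cells/well, 37 °C 1 h; non-adherent cells washed off; RPMI 1640 with 2% glucose plus compound in DMSO (1% by vol.), 37 °C up to 24 h; germ tubes/hyphae scored by phase contrast microscopy (×200) at 2.5, 6 and 24 h.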

[5] = test system: Candida albicans; test: Antifungal activity against Candida albicans DAY185 assessed as inhibition of germ tube formation at 50 uM after 6 hrs by phase contrast microscopic analysis; type: functional, organism-based; in short: as §2
[6] = test system: Candida albicans; test: Antifungal activity against Candida albicans DAY185 assessed as inhibition of hyphae formation at 50 uM after 6 hrs by phase contrast microscopic analysis; type: functional, organism-based; in short: as §2
[7] = test system: Candida albicans; test: Antifungal activity against Candida albicans DAY185 assessed as inhibition of hyphae formation after 6 hrs by phase contrast microscopic analysis; type: functional, organism-based; in short: as §2
[8] = test system: Candida albicans; test: Antifungal activity against Candida albicans DAY185 assessed as inhibition of biofilm formation at 0.2 to 100 uM administered 8 hrs after microbial seeding in 96-well microplate followed by 48 hrs incubation by XTT assay; type: functional, organism-based
In short: (§3)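 Time-of-addition variant of the biofilm assay: compound 100 to 0.2 μM added at -0.5, 0, 2, 4, 6 or 8 h after seeding in RPMI 1640/MOPS; at 48 h wells washed twice with PBS, biofilm quantified by XTT; triplicate in each of three trials; IC50 for 50% reduction of biofilm formation from curve fitting.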

[9] = test system: MIA PaCa-2; test: Cytotoxicity against human MIAPaCa2 up to 200 uM after 24 hrs by MTT assay; type: cell-based; settings: mia paca-2, 24 h; in short: as §1
[10] = test system: Candida albicans; test: Antifungal activity against Candida albicans DAY185 assessed as inhibition of biofilm formation at 0.2 to 100 uM administered 6 hrs after microbial seeding in 96-well microplate followed by 48 hrs incubation by XTT assay; type: functional, organism-based; in short: as §3
[11] = test system: Candida albicans; test: Antifungal activity against Candida albicans DAY185 assessed as inhibition of biofilm formation at 0.2 to 100 uM administered 2 to 4 hrs after microbial seeding in 96-well microplate followed by 48 hrs incubation by XTT assay; type: functional, organism-based; in short: as §3

Row | SMILES | MIC [1] [µM] | pIC50 [2] | other results
1 | CC1(C)C=Cc2c(ccc3c2[N+]([O-])=C2C3=C[C@@]34NC(=O)[C@]5(CCCN5C3=O)C[C@H]4C2(C)C)O1 [AVRAINVILLAMIDE] | > 200 | 4.36 | pIC50 [3]: 4.95
2 | CC1(C)C=Cc2c(ccc3c4c([nH]c23)C(C)(C)[C@@H]2C[C@]35CCCN3C(=O)[C@@]2(C4)NC5=O)O1 [STEPHACIDIN A] | > 200 | 4.26 | 
3 | CC1(C)C=Cc2c(ccc3c4c([nH]c23)C(C)(C)[C@@H]2C[C@]35CCCN3C(=O)[C@]2(NC5=O)[C@H]4O)O1 [NOTOAMIDE R] | > 200 | 4.01 | 
4 | C/C=C/C=C/C=C/[C@H]1C[C@@H](O)CC(=O)[C@@H]1C [WAIKIALIDE A] | > 200 | 4.49 | Activity [4]: Active; inhibition [5]: Active; inhibition [6]: Active; inhibition [7]: Dose-dependent effect
5 | CC1(C)C=Cc2c(ccc3c2NC(=O)[C@@]32[C@H](O)[C@@]34NC(=O)[C@]5(CCCN5C3=O)C[C@H]4C2(C)C)O1 [SCLEROTIAMIDE] | > 200 | 4.03 | 
6 | CC1(C)C=Cc2c(ccc3c2[N+]([O-])=C2C(C)(C)[C@@H]4C[C@]56CCCN5C(=O)[C@]4(NC6=O)[C@H]4N5C(=O)[C@@]67CCCN6C(=O)[C@@]56[C@@H]([C@]234)[C@]2(O)C(=[N+]([O-])c3c2ccc2c3C=CC(C)(C)O2)C(C)(C)[C@@H]6C7)O1 [WAIKIALOID B] | > 200 | 4.33 | pIC50 [3]: 5.09
7 | CC1(C)C=Cc2c(ccc3c2NC(=O)[C@@]32C[C@@]34NC(=O)[C@]5(CCCN5C3=O)C[C@H]4C2(C)C)O1 [NOTOAMIDE B] | > 200 | 3.96 | 
8 | C/C=C/C=C/C=C/[C@H]1C[C@@H](O)C[C@@H](O)[C@@H]1C [WAIKIALIDE B] | > 200 | 4.01 | 
9 | CC(C)=CCC/C(C)=C/CC/C(C)=C/CO [FARNESOL] | > 200 | 3.89 | 
10 | CC1(C)C=Cc2c(ccc3c2[N+]([O-])=C2C(C)(C)[C@@H]4C[C@]56CCCN5C(=O)[C@]4(NC6=O)[C@H]4N5C(=O)[C@@]67CCCN6C(=O)[C@@]56[C@H](c5c([nH]c8c9c(ccc58)OC(C)(C)C=C9)C(C)(C)[C@@H]6C7)[C@]234)O1 [WAIKIALOID A] | > 200 | 5.85 | inhibition [8]: inactive; Activity [9]: Non-toxic; inhibition [10]: inactive; inhibition [2]: Dose-dependent effect; Activity [4]: Active; inhibition [5]: Active; inhibition [11]: Active; inhibition [6]: Active; inhibition [7]: Dose-dependent effect
